Laboratory results as given in ChEMBL document CHEMBL3351600, “Sulfur, selenium and tellurium pseudopeptides: synthesis and biological evaluation” (Bioorg Med Chem, 2014).

Columns and labels:
[1] = Growth inhibition of human COLO205 cells after 48 hrs; assay type: functional; conditions: COLO 205, 48 h
In short: (§1)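 NCI-60 human tumour cell line panel screen run at the US National Cancer Institute under its standard cytotoxicity protocol. It covers leukaemia, NSCLC, colon, CNS, melanoma, ovarian, renal, prostate and breast lines. An initial single-dose test was followed by five-dose testing with 48 h compound exposure.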

KM12 = assay: Growth inhibition of human KM12 cells after 48 hrs; assay type: functional; conditions: KM12, 48 h; in short: as §1
[2] = Cytotoxicity against human fibroblasts assessed as cell viability after 24 hrs incubation by MTT assay; assay type: cell-based; conditions: Fibroblast
In short: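 Cell lines came from DSMZ; primary human fibroblasts served as non-cancer controls. Cells were grown in medium with 10% FCS, seeded at 50,000 cells/ml, and grown 2 days at 37 °C, 10% CO2. Serial dilutions were then added for 24 h. MTT (final 0.5 mg/ml) was added for 2 h. Formazan was pelleted, PBS-washed, dissolved in isopropanol/0.4% HCl and read at 590 nm. Two parallel experiments were run. IC50 was taken as the concentration giving 50% of untreated-control absorbance.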

[3] = Growth inhibition of human MOLT4 cells after 48 hrs; assay type: functional; conditions: MOLT-4, 48 h; in short: as §1
[4] = Growth inhibition of human PC3 cells after 48 hrs; assay type: functional; conditions: PC-3, 48 h; in short: as §1
HL-60(TB) = assay: Growth inhibition of human HL-60(TB) cells after 48 hrs; assay type: functional; conditions: HL-60, 48 h; in short: as §1
MDA-MB-231 = assay: Growth inhibition of human MDA-MB-231 cells after 48 hrs; assay type: functional; conditions: MDA-MB-231, 48 h; in short: as §1
A498 = assay: Growth inhibition of human A498 cells after 48 hrs; assay type: functional; conditions: A498, 48 h; in short: as §1
Mycolicibacterium phlei = assay: Antimicrobial activity against Mycobacterium phlei assessed as inhibition at 20 ug/6 mm disk after 1 to 2 days by agar diffusion assay; assay type: functional
In short: (§2)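 Standard agar diffusion: 6-mm paper disks loaded with 20 µg of compound were placed on inoculated plates. Inhibition-zone diameter (mm) was read after 1 and 2 days of growth.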

Malme-3M = assay: Growth inhibition of human MALME-3M cells after 48 hrs; assay type: functional; in short: as §1
MCF7 = assay: Growth inhibition of human MCF7 cells after 48 hrs; assay type: functional; conditions: MCF7, 48 h; in short: as §1
NCI-H226 = assay: Growth inhibition of human NCI-H226 cells after 48 hrs; assay type: functional; conditions: NCI-H226, 48 h; in short: as §1
ACHN = assay: Growth inhibition of human ACHN cells after 48 hrs; assay type: functional; in short: as §1
SNB-19 = assay: Growth inhibition of human SNB19 cells after 48 hrs; assay type: functional; conditions: SNB-19, 48 h
In short: (§3)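 Run by the NCI 58-cell-line screen under its standard cytotoxicity protocol. Compounds were first tested at a single dose, then at five doses. Cells were exposed to compound for 48 h.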

[5] = Growth inhibition of human HCT15 cells after 48 hrs; assay type: functional; conditions: HCT-15, 48 h; in short: as §1
[6] = Growth inhibition of human SF295 cells after 48 hrs; assay type: functional; conditions: SF-295, 48 h; in short: as §1
T47D = assay: Growth inhibition of human T47D cells after 48 hrs; assay type: functional; in short: as §3
Escherichia coli = assay: Antimicrobial activity against Escherichia coli tolC assessed as inhibition at 20 ug/6 mm disk after 1 to 2 days by agar diffusion assay; assay type: functional; in short: as §2
NCI-H23 = assay: Growth inhibition of human NCI-H23 cells after 48 hrs; assay type: functional; conditions: NCI-H23, 48 h; in short: as §1
786-0 = assay: Growth inhibition of human 786-0 cells after 48 hrs; assay type: functional; conditions: 786-0, 48 h; in short: as §1
Pseudomonas aeruginosa = assay: Antimicrobial activity against Pseudomonas aeruginosa assessed as inhibition at 20 ug/6 mm disk after 1 to 2 days by agar diffusion assay; assay type: functional; in short: as §2
M14 = assay: Growth inhibition of human M14 cells after 48 hrs; assay type: functional; conditions: M14, 48 h; in short: as §1
SN12C = assay: Growth inhibition of human SN12C cells after 48 hrs; assay type: functional; in short: as §3
[7] = Growth inhibition of human Hs 578T cells after 48 hrs; assay type: functional; in short: as §1
TK-10 = assay: Growth inhibition of human TK10 cells after 48 hrs; assay type: functional; conditions: TK-10, 48 h; in short: as §3
Aspergillus niger = assay: Antimicrobial activity against Aspergillus niger assessed as inhibition at 20 ug/6 mm disk after 1 to 2 days by agar diffusion assay; assay type: functional; in short: as §2
SNB-75 = assay: Growth inhibition of human SNB75 cells after 48 hrs; assay type: functional; conditions: SNB-75, 48 h; in short: as §3
SK-MEL-2 = assay: Growth inhibition of human SK-MEL-2 cells after 48 hrs; assay type: functional; conditions: SK-MEL-2, 48 h; in short: as §1
Micrococcus luteus = assay: Antimicrobial activity against Micrococcus luteus assessed as inhibition at 20 ug/6 mm disk after 1 to 2 days by agar diffusion assay; assay type: functional; in short: as §2
[8] = Growth inhibition of human RPMI8226 cells after 48 hrs; assay type: functional; conditions: RPMI-8226, 48 h; in short: as §1
Staphylococcus aureus = assay: Antimicrobial activity against Staphylococcus aureus assessed as inhibition at 20 ug/6 mm disk after 1 to 2 days by agar diffusion assay; assay type: functional; in short: as §2
[9] = Growth inhibition of human LOXIMVI cells after 48 hrs; assay type: functional; conditions: LOX IMVI; in short: as §1
[10] = read-out: pLC50 (the source's name) (converted)

Compound: COc1ccc(N(CC(=O)NCCC[Te]c2ccccc2)C(=O)c2ccccc2)cc1
- GI50 [1]: 2570 nM
- CC50 [1, 10]: > 100 µM
- TGI ([1]; read-out: pTGI (converted)): 6.03 µM
- GI50 (KM12): 3.16 µM
- CC50 (KM12; [10]): 46.8 µM
- TGI (KM12; read-out: pTGI (converted)): 11.7 µM
- IC50 [2]: 7.5 µM
- GI50 [3]: 3.55 µM
- CC50 [3, 10]: > 100 µM
- TGI ([3]; read-out: pTGI (converted)): 16.6 µM
- GI50 [4]: 2690 nM
- LC50 [4]: > 100 µM
- TGI ([4]; read-out: pTGI (converted)): 12.6 µM
- GI50 (HL-60(TB)): 2140 nM
- CC50 (HL-60(TB); [10]): > 100 µM
- TGI (HL-60(TB); read-out: pTGI (converted)): 5.75 µM
- GI50 (MDA-MB-231): 2630 nM
- LC50 (MDA-MB-231): > 100 µM
- TGI (MDA-MB-231; read-out: pTGI (converted)): 4.79 µM
- GI50 (A498): 2190 nM
- LC50 (A498): 25.1 µM
- TGI (A498; read-out: pTGI (converted)): 5.37 µM
- diameter of the inhibition zone (DIZ) (Mycolicibacterium phlei): 17 mm
- GI50 (Malme-3M): 16.6 µM
- CC50 (Malme-3M; [10]): 72.4 µM
- TGI (Malme-3M; read-out: pTGI (converted)): 34.7 µM
- GI50 (MCF7): 3.16 µM
- LC50 (concentration killing 50% of cells) (MCF7): 75.9 µM
- TGI (MCF7; read-out: pTGI (converted)): 10.7 µM
- GI50 (NCI-H226): 2630 nM
- CC50 (NCI-H226; [10]): 100 µM
- TGI (NCI-H226; read-out: pTGI (converted)): 7.24 µM
- GI50 (ACHN): 3.16 µM
- LC50 (ACHN): 39.8 µM
- TGI (ACHN; read-out: pTGI (converted)): 9.55 µM
- GI50 (SNB-19): 4.07 µM
- CC50 (SNB-19; [10]): > 100 µM
- TGI (SNB-19; read-out: pTGI (converted)): 58.9 µM
- GI50 [5]: 2950 nM
- CC50 [5, 10]: > 100 µM
- TGI ([5]; read-out: pTGI (converted)): 15.1 µM
- GI50 [6]: 1700 nM
- CC50 [6, 10]: > 100 µM
- TGI ([6]; read-out: pTGI (converted)): 8.13 µM
- GI50 (T47D): 3.39 µM
- LC50 (T47D): > 100 µM
- TGI (T47D; read-out: pTGI (converted)): 21.4 µM
- diameter of the inhibition zone (DIZ) (Escherichia coli): 11 mm
- GI50 (NCI-H23): 3.16 µM
- CC50 (NCI-H23; [10]): > 100 µM
- TGI (NCI-H23; read-out: pTGI (converted)): 9.33 µM
- GI50 (786-0): 5.13 µM
- LC50 (786-0): 64.6 µM
- TGI (786-0; read-out: pTGI (converted)): 19.5 µM
- diameter of the inhibition zone (DIZ) (Pseudomonas aeruginosa): 9 mm
- GI50 (M14): 4.17 µM
- CC50 (M14; [10]): 63.1 µM
- TGI (M14; read-out: pTGI (converted)): 15.5 µM
- GI50 (SN12C): 2690 nM
- LC50 (SN12C): > 100 µM
- TGI (SN12C; read-out: pTGI (converted)): 8.51 µM
- LC50 [7]: > 100 µM
- GI50 (TK-10): 3.89 µM
- LC50 (TK-10): 69.2 µM
- TGI (TK-10; read-out: pTGI (converted)): 11.5 µM
- diameter of the inhibition zone (DIZ) (Aspergillus niger): 10 mm
- GI50 (SNB-75): 2570 nM
- CC50 (SNB-75; [10]): 39.8 µM
- TGI (SNB-75; read-out: pTGI (converted)): 9.55 µM
- GI50 (SK-MEL-2): 4.17 µM
- CC50 (SK-MEL-2; [10]): > 100 µM
- TGI (SK-MEL-2; read-out: pTGI (converted)): 15.1 µM
- diameter of the inhibition zone (DIZ) (Micrococcus luteus): 13 mm
- GI50 [8]: 3.16 µM
- CC50 [8, 10]: > 100 µM
- TGI ([8]; read-out: pTGI (converted)): 19.1 µM
- diameter of the inhibition zone (DIZ) (Staphylococcus aureus): 12 mm
- GI50 [9]: 3.72 µM
- LC50 [9]: 100 µM
- TGI ([9]; read-out: pTGI (converted)): 14.1 µM
